Test results taken from ChEMBL document CHEMBL1177669, “Synthesis and biological study of 3-(phenylsulfonyl)thieno[2,3-e][1,2,3]triazolo[1,5-a]pyrimidines as potent and selective serotonin 5-HT6 receptor antagonists” (Bioorg Med Chem, 2010).

What was measured:
[1] = molecular target: T1, 5-hydroxytryptamine receptor 6 (Homo sapiens, UniProt P50406); test: Binding affinity to human recombinant 5HT6 receptor expressed in HEK293 cells by radioligand displacement assay; format: cell-based
Outline: (§1)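 Competitive radioligand binding at the 5-HT6 receptor, run by MDS Pharma Services as part of a serotonin receptor panel. IC50 and Ki values derived.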

[2] = molecular target: T2, 5-hydroxytryptamine receptor 1A (Homo sapiens) (UniProt P08908); test: Binding affinity to 5HT1A receptor at 1 uM by radioligand displacement assay
T2 sequence (whole entry): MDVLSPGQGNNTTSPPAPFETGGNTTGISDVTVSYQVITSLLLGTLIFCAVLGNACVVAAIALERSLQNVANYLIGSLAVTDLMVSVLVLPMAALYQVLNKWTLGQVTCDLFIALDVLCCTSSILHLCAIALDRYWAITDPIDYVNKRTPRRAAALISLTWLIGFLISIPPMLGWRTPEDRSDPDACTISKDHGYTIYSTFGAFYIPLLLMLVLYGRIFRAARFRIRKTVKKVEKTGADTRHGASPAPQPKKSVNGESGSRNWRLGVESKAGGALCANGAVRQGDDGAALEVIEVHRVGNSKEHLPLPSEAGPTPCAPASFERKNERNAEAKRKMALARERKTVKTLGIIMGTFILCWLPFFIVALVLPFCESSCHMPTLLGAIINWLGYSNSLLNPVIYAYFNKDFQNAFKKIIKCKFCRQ
Outline: (§2)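 Competitive radioligand binding run by MDS Pharma Services on a serotonin receptor panel. Test compound at 1 µM. Read-out is % displacement of radioligand from each receptor complex.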

[3] = molecular target: T3, hERG (KCNH2) (Homo sapiens, UniProt Q12809); test: Inhibition of human ERG at 30 uM by patch clamp assay
Outline: (§3)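 hERG potassium channel inhibition measured by patch clamp, performed by MDS Pharma Services. Read-out is % inhibition at a single test concentration.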

[4] = molecular target: 5-hydroxytryptamine receptor 1B (Homo sapiens) (UniProt P28222); test: Binding affinity to 5HT1B receptor at 1 uM by radioligand displacement assay; outline: as §2
[5] = molecular target: 5-hydroxytryptamine receptor 2B (Homo sapiens) (UniProt P41595); test: Binding affinity to 5HT2B receptor at 1 uM by radioligand displacement assay; outline: as §2
[6] = molecular target: T1, 5-hydroxytryptamine receptor 6; test: Binding affinity to human recombinant 5HT6 receptor expressed in HEK293 cells at 1 uM by radioligand displacement assay; format: cell-based; outline: as §2
[7] = molecular target: 5-hydroxytryptamine receptor 2A (Homo sapiens) (UniProt P28223); test: Binding affinity to 5HT2A receptor at 1 uM by radioligand displacement assay; outline: as §2
[8] = molecular target: 5-hydroxytryptamine receptor 4 (Homo sapiens) (UniProt Q13639); test: Binding affinity to 5HT4 receptor at 1 uM by radioligand displacement assay; outline: as §2
[9] = molecular target: T1, 5-hydroxytryptamine receptor 6; test: Antagonist activity at human recombinant 5HT6 receptor expressed in HEK293 cells assessed as inhibition of serotonin-induced cAMP production; format: functional, cell-based
Outline: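 HEK293 cells stably expressing recombinant human 5-HT6R, stimulated with serotonin. cAMP from adenylyl cyclase measured by LANCE. Compounds screened at 5 and 10 μM. IC50 determined for compounds giving more than 50% inhibition of cAMP synthesis at 5 μM.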

[10] = molecular target: T4, 5-hydroxytryptamine receptor 2C (Homo sapiens) (UniProt P28335); test: Binding affinity to 5HT2C receptor at 1 uM by radioligand displacement assay; outline: as §2
T4 sequence (whole entry): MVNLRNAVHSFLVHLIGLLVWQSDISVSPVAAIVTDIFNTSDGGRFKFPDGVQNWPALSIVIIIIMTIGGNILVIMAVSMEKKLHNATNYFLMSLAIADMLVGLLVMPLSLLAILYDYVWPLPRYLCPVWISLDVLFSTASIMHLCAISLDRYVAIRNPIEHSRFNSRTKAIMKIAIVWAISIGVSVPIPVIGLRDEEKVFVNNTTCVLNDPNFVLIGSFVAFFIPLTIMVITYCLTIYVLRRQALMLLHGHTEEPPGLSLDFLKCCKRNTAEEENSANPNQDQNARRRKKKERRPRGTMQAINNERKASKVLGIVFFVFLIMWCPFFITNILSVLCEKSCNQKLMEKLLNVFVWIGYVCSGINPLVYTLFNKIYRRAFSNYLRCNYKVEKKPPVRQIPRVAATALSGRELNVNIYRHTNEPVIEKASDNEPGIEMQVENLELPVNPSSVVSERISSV

[11] = molecular target: 5-hydroxytryptamine receptor 7 (Homo sapiens) (UniProt P34969); test: Binding affinity to 5HT7 receptor at 1 uM by radioligand displacement assay; outline: as §2
[12] = molecular target: T5, 5-hydroxytryptamine receptor 3A (Homo sapiens) (UniProt P46098); test: Binding affinity to 5HT3 receptor at 1 uM by radioligand displacement assay; outline: as §2
T5 sequence (whole entry): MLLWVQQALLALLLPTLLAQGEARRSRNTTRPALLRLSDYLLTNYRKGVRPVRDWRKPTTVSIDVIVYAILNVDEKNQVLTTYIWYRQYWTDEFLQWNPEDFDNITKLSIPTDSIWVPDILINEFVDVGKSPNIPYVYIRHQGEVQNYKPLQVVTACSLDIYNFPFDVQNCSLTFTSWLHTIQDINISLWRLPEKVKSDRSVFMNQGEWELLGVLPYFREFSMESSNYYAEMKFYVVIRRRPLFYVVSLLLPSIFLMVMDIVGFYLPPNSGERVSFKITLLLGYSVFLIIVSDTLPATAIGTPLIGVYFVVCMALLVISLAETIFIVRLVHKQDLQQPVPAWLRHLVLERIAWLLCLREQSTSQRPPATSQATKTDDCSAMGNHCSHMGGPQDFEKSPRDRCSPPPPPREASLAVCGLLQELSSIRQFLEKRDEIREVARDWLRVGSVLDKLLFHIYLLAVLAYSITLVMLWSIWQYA

[13] = molecular target: T3, hERG (KCNH2); test: Inhibition of human ERG at 15 uM by patch clamp assay; outline: as §3
[14] = molecular target: T1, 5-hydroxytryptamine receptor 6; test: Displacement of radioligand from human recombinant 5HT6 receptor in competitive radioligand binding assay
[15] = molecular target: T1, 5-hydroxytryptamine receptor 6; test: Binding affinity to 5HT6 receptor; outline: as §1

T1 sequence (P50406 whole entry): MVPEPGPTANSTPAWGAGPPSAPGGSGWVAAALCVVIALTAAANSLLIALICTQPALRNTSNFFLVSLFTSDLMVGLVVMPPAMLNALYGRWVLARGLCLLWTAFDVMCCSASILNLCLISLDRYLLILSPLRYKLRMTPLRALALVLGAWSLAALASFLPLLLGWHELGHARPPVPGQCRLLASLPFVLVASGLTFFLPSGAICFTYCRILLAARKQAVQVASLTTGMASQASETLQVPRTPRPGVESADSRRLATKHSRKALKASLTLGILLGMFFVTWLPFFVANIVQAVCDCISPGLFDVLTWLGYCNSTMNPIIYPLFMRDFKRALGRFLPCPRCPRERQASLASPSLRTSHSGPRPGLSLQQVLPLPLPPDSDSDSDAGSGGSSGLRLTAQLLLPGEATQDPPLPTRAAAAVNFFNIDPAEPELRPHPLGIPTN
Sequence of 5-hydroxytryptamine receptor 2B (Homo sapiens) (P41595 whole entry): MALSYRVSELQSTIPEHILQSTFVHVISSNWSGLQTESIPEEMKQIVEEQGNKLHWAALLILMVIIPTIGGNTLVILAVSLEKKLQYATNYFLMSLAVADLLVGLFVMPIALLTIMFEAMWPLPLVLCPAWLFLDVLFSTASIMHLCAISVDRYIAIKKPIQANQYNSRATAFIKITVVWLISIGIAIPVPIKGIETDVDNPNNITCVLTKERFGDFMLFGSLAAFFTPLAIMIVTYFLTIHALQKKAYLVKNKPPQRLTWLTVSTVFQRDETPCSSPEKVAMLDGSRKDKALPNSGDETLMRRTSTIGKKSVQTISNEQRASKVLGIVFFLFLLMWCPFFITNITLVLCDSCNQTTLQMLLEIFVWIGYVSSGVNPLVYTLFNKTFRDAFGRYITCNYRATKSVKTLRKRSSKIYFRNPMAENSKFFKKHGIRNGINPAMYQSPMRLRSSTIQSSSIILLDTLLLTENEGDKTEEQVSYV
Sequence of 5-hydroxytryptamine receptor 4 (Homo sapiens) (Q13639 whole entry): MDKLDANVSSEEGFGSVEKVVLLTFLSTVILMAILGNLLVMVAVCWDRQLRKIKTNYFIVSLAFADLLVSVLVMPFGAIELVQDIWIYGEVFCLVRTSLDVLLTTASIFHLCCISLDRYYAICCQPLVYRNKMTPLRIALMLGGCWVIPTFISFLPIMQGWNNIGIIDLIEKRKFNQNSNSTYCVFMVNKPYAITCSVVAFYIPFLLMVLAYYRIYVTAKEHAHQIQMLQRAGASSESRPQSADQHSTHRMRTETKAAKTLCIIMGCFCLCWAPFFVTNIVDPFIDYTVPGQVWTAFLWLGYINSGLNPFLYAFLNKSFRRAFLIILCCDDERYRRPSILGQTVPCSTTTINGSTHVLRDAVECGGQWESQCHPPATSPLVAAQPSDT
T3 sequence (Q12809 whole entry): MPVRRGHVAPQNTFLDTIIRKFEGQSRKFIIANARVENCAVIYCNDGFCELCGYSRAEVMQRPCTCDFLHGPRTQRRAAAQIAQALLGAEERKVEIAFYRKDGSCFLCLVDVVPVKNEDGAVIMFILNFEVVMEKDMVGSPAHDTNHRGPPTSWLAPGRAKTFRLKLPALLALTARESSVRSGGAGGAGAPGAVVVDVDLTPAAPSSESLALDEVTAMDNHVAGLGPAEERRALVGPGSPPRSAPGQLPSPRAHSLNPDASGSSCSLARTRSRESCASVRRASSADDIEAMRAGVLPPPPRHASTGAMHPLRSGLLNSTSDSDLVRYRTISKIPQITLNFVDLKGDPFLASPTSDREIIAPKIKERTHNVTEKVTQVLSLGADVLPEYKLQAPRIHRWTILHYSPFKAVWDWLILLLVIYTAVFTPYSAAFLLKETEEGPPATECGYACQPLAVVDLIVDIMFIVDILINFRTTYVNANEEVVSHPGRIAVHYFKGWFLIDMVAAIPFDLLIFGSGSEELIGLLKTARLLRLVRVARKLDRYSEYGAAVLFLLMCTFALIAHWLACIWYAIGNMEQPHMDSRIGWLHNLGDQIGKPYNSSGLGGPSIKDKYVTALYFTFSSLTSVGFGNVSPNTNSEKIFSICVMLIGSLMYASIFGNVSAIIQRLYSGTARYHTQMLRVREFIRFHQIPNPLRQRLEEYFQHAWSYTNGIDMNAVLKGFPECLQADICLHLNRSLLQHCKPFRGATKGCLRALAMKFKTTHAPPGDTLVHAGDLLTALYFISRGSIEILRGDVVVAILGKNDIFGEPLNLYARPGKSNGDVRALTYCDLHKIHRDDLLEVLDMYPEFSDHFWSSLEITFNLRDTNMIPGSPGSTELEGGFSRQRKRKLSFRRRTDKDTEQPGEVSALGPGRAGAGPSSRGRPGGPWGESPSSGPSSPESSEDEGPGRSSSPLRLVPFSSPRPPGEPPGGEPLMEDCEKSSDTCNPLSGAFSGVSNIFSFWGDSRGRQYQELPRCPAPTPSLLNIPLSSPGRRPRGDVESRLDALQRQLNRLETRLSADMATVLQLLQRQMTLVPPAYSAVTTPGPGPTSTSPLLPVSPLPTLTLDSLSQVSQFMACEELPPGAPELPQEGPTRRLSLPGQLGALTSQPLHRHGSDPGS
Sequence of 5-hydroxytryptamine receptor 1B (Homo sapiens) (P28222 whole entry): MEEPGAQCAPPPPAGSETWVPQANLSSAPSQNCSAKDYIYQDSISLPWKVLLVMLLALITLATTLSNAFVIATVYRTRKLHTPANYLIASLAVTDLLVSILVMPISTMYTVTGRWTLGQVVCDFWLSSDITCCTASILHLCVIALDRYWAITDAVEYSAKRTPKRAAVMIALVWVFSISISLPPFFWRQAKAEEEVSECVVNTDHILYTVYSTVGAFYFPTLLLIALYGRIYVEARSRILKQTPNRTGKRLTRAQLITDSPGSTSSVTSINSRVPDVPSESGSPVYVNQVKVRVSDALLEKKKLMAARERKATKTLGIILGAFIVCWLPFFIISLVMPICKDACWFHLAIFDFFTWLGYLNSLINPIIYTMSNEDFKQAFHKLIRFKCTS
Sequence of 5-hydroxytryptamine receptor 2A (Homo sapiens) (P28223 whole entry): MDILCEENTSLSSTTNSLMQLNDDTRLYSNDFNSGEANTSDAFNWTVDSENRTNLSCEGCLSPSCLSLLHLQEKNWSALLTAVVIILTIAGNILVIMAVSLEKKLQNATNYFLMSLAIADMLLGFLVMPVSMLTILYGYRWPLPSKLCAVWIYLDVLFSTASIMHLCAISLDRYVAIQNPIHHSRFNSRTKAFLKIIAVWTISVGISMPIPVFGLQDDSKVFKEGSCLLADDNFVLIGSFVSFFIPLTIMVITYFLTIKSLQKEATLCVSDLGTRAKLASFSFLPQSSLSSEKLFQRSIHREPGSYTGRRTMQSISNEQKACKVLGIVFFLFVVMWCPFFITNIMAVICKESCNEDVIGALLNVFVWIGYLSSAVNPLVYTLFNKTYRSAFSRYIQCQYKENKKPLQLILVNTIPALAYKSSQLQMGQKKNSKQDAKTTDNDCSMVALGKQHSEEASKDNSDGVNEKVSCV
Sequence of 5-hydroxytryptamine receptor 7 (Homo sapiens) (P34969 whole entry): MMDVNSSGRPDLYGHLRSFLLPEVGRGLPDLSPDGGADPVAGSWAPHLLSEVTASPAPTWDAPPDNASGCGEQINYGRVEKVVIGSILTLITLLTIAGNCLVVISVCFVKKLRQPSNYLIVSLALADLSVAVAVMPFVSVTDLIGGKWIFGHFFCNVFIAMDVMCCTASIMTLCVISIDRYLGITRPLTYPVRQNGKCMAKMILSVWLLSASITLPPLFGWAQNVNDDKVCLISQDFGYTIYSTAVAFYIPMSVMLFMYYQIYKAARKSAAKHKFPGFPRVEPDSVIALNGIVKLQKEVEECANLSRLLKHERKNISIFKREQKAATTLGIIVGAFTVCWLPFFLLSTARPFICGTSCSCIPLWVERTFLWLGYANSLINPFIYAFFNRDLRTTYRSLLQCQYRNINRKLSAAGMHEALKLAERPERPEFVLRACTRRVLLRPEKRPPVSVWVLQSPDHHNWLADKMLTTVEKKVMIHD

| SMILES | IC50 [1] | Ki [1] | IC50 [9] | other results |
| --- | --- | --- | --- | --- |
| O=S(=O)(c1ccccc1)c1nnn2c1nc(NCc1cccnc1)c1sccc12 | > 30 nM | – | 260 nM | – |
| CC(C)Nc1nc2c(S(=O)(=O)c3ccccc3)nnn2c2ccsc12 | 65 nM | 30.2 nM | 370 nM | – |
| CN(Cc1cccnc1)c1nc2c(S(=O)(=O)c3ccccc3)nnn2c2ccsc12 | > 30 nM | – | 500 nM | – |
| Cc1ccc(C)c(S(=O)(=O)c2nnn3c2nc(N)c2sccc23)c1 | 99.1 nM | 46 nM | 1220 nM | – |
| CN(C)c1nc2c(S(=O)(=O)c3ccccc3)nnn2c2ccsc12 | > 30 nM | – | – | IC50 [14]: > 300 nM |
| CN(C)CCN(C)c1nc2c(S(=O)(=O)c3ccccc3)nnn2c2ccsc12 | > 300 nM | – | 870 nM | – |
| CCC(C)Nc1nc2c(S(=O)(=O)c3ccccc3)nnn2c2ccsc12 (stereo unspecified) | – | – | – | IC50 [15]: 9.6 nM |

Continued, in another order:

| IC50 [1] | Ki [1] | IC50 [9] | SMILES | other results |
| --- | --- | --- | --- | --- |
| 7.5 nM | 3.5 nM | 920 nM | CN(Cc1ccccc1)c1nc2c(S(=O)(=O)c3cccc(Cl)c3)nnn2c2ccsc12 | Activity [2]: 9%; inhibition at 30 µM [3]: 20%; Activity [4]: 3%; Activity [5]: 46%; Activity [6]: 106%; Activity [7]: 50%; Activity [8]: 41%; Activity [10]: 15%; Activity [11]: 6%; Activity [12]: -3% |
| 6.9 nM | 3.2 nM | 200 nM | O=S(=O)(c1ccccc1)c1nnn2c1nc(NC1CCCCC1)c1sccc12 | – |
| 31.7 nM | 14.7 nM | 1250 nM | O=S(=O)(c1cccc(Cl)c1)c1nnn2c1nc(NCc1cccnc1)c1sccc12 | – |
| 3.6 nM | 1.7 nM | 110 nM | O=S(=O)(c1ccccc1)c1nnn2c1nc(NCc1cccs1)c1sccc12 | – |
| 11.9 nM | 5.5 nM | 140 nM | O=S(=O)(c1ccccc1)c1nnn2c1nc(NC1CCCC1)c1sccc12 | – |
| 6.1 nM | 2.8 nM | 40 nM | O=S(=O)(c1ccccc1)c1nnn2c1nc(NCc1ccco1)c1sccc12 | – |
| 17.5 nM | 8.1 nM | 63 nM | O=S(=O)(c1ccccc1)c1nnn2c1nc(NCC1CCCO1)c1sccc12 (stereo unspecified) | – |
| 5 nM | 2.3 nM | 170 nM | CN(Cc1ccccc1)c1nc2c(S(=O)(=O)c3ccccc3)nnn2c2ccsc12 | inhibition at 15 µM [13]: 20%; Activity [2]: 2%; Activity [4]: 1%; Activity [5]: 12%; Activity [6]: 103%; Activity [7]: 15%; Activity [8]: 33%; Activity [10]: 2%; Activity [11]: -2%; Activity [12]: -7% |
| 28.3 nM | – | 350 nM | Cc1ccc(C)c(S(=O)(=O)c2nnn3c2nc(NC(C)C)c2sccc23)c1 | – |
